ChEMBL document CHEMBL1140331, “Iterative approach to the discovery of novel degarelix analogues: substitutions at positions 3, 7, and 8. Part II” (J Med Chem, 2005)
*1 amine or outer side, *2 acyl side, *3 side chain or, on linkers, in order; H or OH if unused. Where a SMILES comes first, the peptide text is derived from it. [ ]: non-standard residue; d: D form. The star is where a group is joined. Phe(4-NH(5-NH2triazol-3-yl)) = Nc1nc(Nc2ccc(C[C@H](N)C(=O)O)cc2)n[nH]1; X1 = Nc1nc(Nc2ccc(C[C@@H](N[*:1])C(=O)[*:2])cc2)n[nH]1; dPhe(4-NHCONH2) = NC(=O)Nc1ccc(C[C@@H](N)C(=O)O)cc1; Dihydroorotyl(S) = O=C1C[C@@H](C(=O)*)NC(=O)N1; dPhe(4-Cl) = N[C@H](Cc1ccc(Cl)cc1)C(=O)O; Phe(4-NH2) = Nc1ccc(C[C@H](N)C(=O)O)cc1; d2Nal = N[C@H](Cc1ccc2ccccc2c1)C(=O)O; Lys(iPr) = CC(C)NCCCC[C@H](N)C(=O)O; d3Pal = N[C@H](Cc1cccnc1)C(=O)O

Target: T1, Gonadotropin-releasing hormone receptor (Homo sapiens, UniProt P30968)
T1 sequence (P30968 whole entry): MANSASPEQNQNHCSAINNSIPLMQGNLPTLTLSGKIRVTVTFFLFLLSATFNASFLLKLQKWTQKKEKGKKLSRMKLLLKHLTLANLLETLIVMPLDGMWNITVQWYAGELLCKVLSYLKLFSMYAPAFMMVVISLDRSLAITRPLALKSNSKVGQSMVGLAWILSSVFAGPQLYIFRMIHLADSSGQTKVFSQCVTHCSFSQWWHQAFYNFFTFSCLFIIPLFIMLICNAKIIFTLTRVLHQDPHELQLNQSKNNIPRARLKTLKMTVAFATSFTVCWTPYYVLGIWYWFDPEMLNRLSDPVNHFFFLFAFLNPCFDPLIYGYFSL
Assay: Antagonism of GnRH response in HEK293 cells expressing human GnRH receptor
Format: functional, cell-based
Summary of the method: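 HEK293 cells stably carrying cloned human GnRH receptor and luciferase reporter under LH α-subunit promoter; cultured in phenol red-free DMEM, 10% FBS, G418 0.4 mg/mL; plated 5×10^4 cells/well, overnight 37 °C. Compound (11 half-log concentrations, duplicate, 1% DMSO) preincubated 10 min, then GnRH 1 nM final, ≥5 h; luminescence read; % of control cps (blank-subtracted) gives IC50.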

Row | Structure (SMILES) | IC50 | IC50 (hek293)
1 | CC(=O)N[C@H](Cc1ccc2ccccc2c1)C(=O)N[C@H](Cc1ccc(Cl)cc1)C(=O)N[C@H](Cc1cccnc1)C(=O)N[C@@H](CO)C(=O)N[C@@H](Cc1ccc(NC(=O)[C@@H]2CC(=O)NC(=O)N2)cc1)C(=O)N[C@H](Cc1ccc(NC(N)=O)cc1)C(=O)N[C@@H](CS)C(=O)N[C@@H](CCCCNC(C)C)C(=O)N1CCC[C@H]1C(=O)N[C@H](C)C(N)=O | 178 nM | –
2 | CC(=O)N[C@H](Cc1ccc2ccccc2c1)C(=O)N[C@H](Cc1ccc(Cl)cc1)C(=O)N[C@H](Cc1cccnc1)C(=O)N[C@@H](CO)C(=O)N[C@@H](Cc1ccc(Nc2n[nH]c(N)n2)cc1)C(=O)N[C@H](Cc1ccc(Nc2n[nH]c(N)n2)cc1)C(=O)N[C@@H](CC(C)C)C(=O)N[C@@H](CCCCNC(C)C)C(=O)N1CCC[C@H]1C(=O)N[C@H](C)C(N)=O [PRAZARELIX ACETATE] (Ac-[d2Nal][dPhe(4-Cl)][d3Pal]S[Phe(4-NH(5-NH2triazol-3-yl))][X1]L[Lys(iPr)]P[dA]-NH2) | 1.4 nM | –
3 | CC(=O)N[C@H](Cc1ccc2ccccc2c1)C(=O)N[C@H](Cc1ccc(Cl)cc1)C(=O)N[C@H](CCNCc1ccccn1)C(=O)N[C@@H](CO)C(=O)N[C@@H](Cc1ccc(NC(=O)[C@@H]2CC(=O)NC(=O)N2)cc1)C(=O)N[C@H](Cc1ccc(NC(N)=O)cc1)C(=O)N[C@@H](CC(C)C)C(=O)N[C@@H](CCCCNC(C)C)C(=O)N1CCC[C@H]1C(=O)N[C@H](C)C(N)=O | – | 3.79 nM
4 | CC(=O)N[C@H](Cc1ccc2ccccc2c1)C(=O)N[C@H](Cc1ccc(Cl)cc1)C(=O)N[C@H](Cc1cccnc1)C(=O)N[C@@H](CO)C(=O)N[C@@H](Cc1ccc(NC(=O)[C@@H]2CC(=O)NC(=O)N2)cc1)C(=O)N[C@H](Cc1ccc(NC(N)=O)cc1)C(=O)N[C@@H](CC(=O)N(C)C)C(=O)N[C@@H](CCCCNC(C)C)C(=O)N1CCC[C@H]1C(=O)N[C@H](C)C(N)=O | 48.9 nM | –
5 | CC(=O)N[C@H](Cc1ccc2ccccc2c1)C(=O)N[C@H](Cc1ccc(Cl)cc1)C(=O)N[C@H](Cc1cccnc1)C(=O)N[C@@H](CO)C(=O)N[C@@H](Cc1ccc(NC(=O)[C@@H]2CC(=O)NC(=O)N2)cc1)C(=O)N[C@H](Cc1ccc(NC(N)=O)cc1)C(=O)N[C@@H](CC(C)C)C(=O)N[C@@H](CN[C@H](C(=O)O)C1CCCCC1)C(=O)N1CCC[C@H]1C(=O)N[C@H](C)C(N)=O | – | 2.01 nM
6 | CC(=O)N[C@H](Cc1ccc2ccccc2c1)C(=O)N[C@H](Cc1ccc(Cl)cc1)C(=O)N[C@H](Cc1cccnc1)C(=O)N[C@@H](CO)C(=O)N[C@@H](Cc1ccc(NC(=O)[C@@H]2CC(=O)NC(=O)N2)cc1)C(=O)N[C@H](Cc1ccc(NC(N)=O)cc1)C(=O)N[C@@H](CC(C)C)C(=O)N[C@@H](CCCCNC(C)C)C(=O)N1CCC[C@H]1C(=O)N[C@H](C)C(N)=O [DEGARELIX] (Ac-[d2Nal][dPhe(4-Cl)][d3Pal]S[Phe(4-NH2)](Dihydroorotyl(S))[dPhe(4-NHCONH2)]L[Lys(iPr)]P[dA]-NH2) | 1.64 nM | –
7 | CC(=O)N[C@H](Cc1ccc2ccccc2c1)C(=O)N[C@H](Cc1ccc(Cl)cc1)C(=O)N[C@H](Cc1cccnc1)C(=O)N[C@@H](CO)C(=O)N[C@@H](Cc1ccc(NC(=O)[C@@H]2CC(=O)NC(=O)N2)cc1)C(=O)N[C@H](Cc1ccc(NC(N)=O)cc1)C(=O)N[C@@H](Cc1c[nH]cn1)C(=O)N[C@@H](CCCCNC(C)C)C(=O)N1CCC[C@H]1C(=O)N[C@H](C)C(N)=O | 10.6 nM | –
8 | C#CC[C@H](NC(=O)[C@@H](Cc1ccc(NC(N)=O)cc1)NC(=O)[C@H](Cc1ccc(NC(=O)[C@@H]2CC(=O)NC(=O)N2)cc1)NC(=O)[C@H](CO)NC(=O)[C@@H](Cc1cccnc1)NC(=O)[C@@H](Cc1ccc(Cl)cc1)NC(=O)[C@@H](Cc1ccc2ccccc2c1)NC(C)=O)C(=O)N[C@@H](CCCCNC(C)C)C(=O)N1CCC[C@H]1C(=O)N[C@H](C)C(N)=O | 2.11 nM | –
9 | CC(=O)N[C@H](Cc1ccc2ccccc2c1)C(=O)N[C@H](Cc1ccc(Cl)cc1)C(=O)N[C@H](Cc1cccnc1)C(=O)N[C@@H](CO)C(=O)N[C@@H](Cc1ccc(NC(=O)[C@@H]2CC(=O)NC(=O)N2)cc1)C(=O)N[C@H](Cc1ccc(NC(N)=O)cc1)C(=O)N[C@@H](CC(C)C)C(=O)N[C@@H](CCCCNC1CCCCC1)C(=O)N1CCC[C@H]1C(=O)N[C@H](C)C(N)=O | 1.5 nM | –
10 | CC(=O)N[C@H](Cc1ccc2ccccc2c1)C(=O)N[C@H](Cc1ccc(Cl)cc1)C(=O)N[C@H](Cc1cccnc1)C(=O)N[C@@H](CO)C(=O)N[C@@H](Cc1ccc(NC(=O)[C@@H]2CC(=O)NC(=O)N2)cc1)C(=O)N[C@H](Cc1ccc(NC(N)=O)cc1)C(=O)N[C@@H](CC(C)C)C(=O)N[C@@H](CNC(=O)CCNC(C)C)C(=O)N1CCC[C@H]1C(=O)N[C@H](C)C(N)=O | 1.98 nM | –
11 | CC(=O)N[C@H](Cc1ccc2ccccc2c1)C(=O)N[C@H](Cc1ccc(Cl)cc1)C(=O)N[C@H](Cc1cccnc1)C(=O)N[C@@H](CO)C(=O)N[C@@H](Cc1ccc(NC(=O)[C@@H]2CC(=O)NC(=O)N2)cc1)C(=O)N[C@H](Cc1ccc(NC(N)=O)cc1)C(=O)N[C@@H](CC(C)C)C(=O)N[C@@H](CCCNC(C)C)C(=O)N1CCC[C@H]1C(=O)N[C@H](C)C(N)=O | 1.72 nM | –
12 | CC(=O)N[C@H](Cc1ccc2ccccc2c1)C(=O)N[C@H](Cc1ccc(Cl)cc1)C(=O)N[C@H](Cc1cccnc1)C(=O)N[C@@H](CO)C(=O)N[C@@H](Cc1ccc(NC(=O)[C@@H]2CC(=O)NC(=O)N2)cc1)C(=O)N[C@H](Cc1ccc(NC(N)=O)cc1)C(=O)N(C)[C@@H](CC(C)C)C(=O)N[C@@H](CCCCNC(C)C)C(=O)N1CCC[C@H]1C(=O)N[C@H](C)C(N)=O | 1.47 nM | –
13 | CC(=O)N[C@H](Cc1ccc2ccccc2c1)C(=O)N[C@H](Cc1ccc(Cl)cc1)C(=O)N[C@H](Cc1cccnc1)C(=O)N[C@@H](CO)C(=O)N[C@@H](Cc1ccc(NC(=O)[C@@H]2CC(=O)NC(=O)N2)cc1)C(=O)N[C@H](Cc1ccc(NC(N)=O)cc1)C(=O)N[C@@H](CC(C)C)C(=O)N(C)[C@@H](CCCCNC(C)C)C(=O)N1CCC[C@H]1C(=O)N[C@H](C)C(N)=O | 52.2 nM | –
14 | CC(=O)N[C@H](Cc1ccc2ccccc2c1)C(=O)N[C@H](Cc1ccc(Cl)cc1)C(=O)N[C@@H](Cc1cccnc1)C(=O)N[C@@H](CO)C(=O)N[C@@H](Cc1ccc(NC(=O)[C@@H]2CC(=O)NC(=O)N2)cc1)C(=O)N[C@@H](Cc1ccc(NC(N)=O)cc1)C(=O)N[C@@H](CC(C)C)C(=O)N[C@@H](CCNC(C(=O)O)C1CCCCC1)C(=O)N1CCC[C@H]1C(=O)N[C@H](C)C(N)=O (some centres not stated) | – | 1.77 nM
15 | CC(=O)N[C@H](Cc1ccc2ccccc2c1)C(=O)N[C@H](Cc1ccc(Cl)cc1)C(=O)N[C@H](CNCc1ccccn1)C(=O)N[C@@H](CO)C(=O)N[C@@H](Cc1ccc(NC(=O)[C@@H]2CC(=O)NC(=O)N2)cc1)C(=O)N[C@H](Cc1ccc(NC(N)=O)cc1)C(=O)N[C@@H](CC(C)C)C(=O)N[C@@H](CCCCNC(C)C)C(=O)N1CCC[C@H]1C(=O)N[C@H](C)C(N)=O | 2.71 nM | –
16 | CC(=O)N[C@H](Cc1ccc2ccccc2c1)C(=O)N[C@H](Cc1ccc(Cl)cc1)C(=O)N[C@H](CN(Cc1ccccn1)Cc1ccccn1)C(=O)N[C@@H](CO)C(=O)N[C@@H](Cc1ccc(NC(=O)[C@@H]2CC(=O)NC(=O)N2)cc1)C(=O)N[C@H](Cc1ccc(NC(N)=O)cc1)C(=O)N[C@@H](CC(C)C)C(=O)N[C@@H](CCCCNC(C)C)C(=O)N1CCC[C@H]1C(=O)N[C@H](C)C(N)=O | – | 5.31 nM
17 | CC(=O)N[C@H](Cc1ccc2ccccc2c1)C(=O)N[C@H](Cc1ccc(Cl)cc1)C(=O)N[C@H](Cc1cccnc1)C(=O)N[C@@H](CO)C(=O)N[C@@H](Cc1ccc(NC(=O)[C@@H]2CC(=O)NC(=O)N2)cc1)C(=O)N(C)[C@H](Cc1ccc(NC(N)=O)cc1)C(=O)N[C@@H](CC(C)C)C(=O)N[C@@H](CCCCNC(C)C)C(=O)N1CCC[C@H]1C(=O)N[C@H](C)C(N)=O | 1.85 nM | –
18 | CC(=O)N[C@H](Cc1ccc2ccccc2c1)C(=O)N[C@H](Cc1ccc(Cl)cc1)C(=O)N[C@H](Cc1cccnc1)C(=O)N[C@@H](CO)C(=O)N[C@@H](Cc1ccc(NC(=O)[C@@H]2CC(=O)NC(=O)N2)cc1)C(=O)N[C@H](Cc1ccc(NC(N)=O)cc1)C(=O)N[C@@H](CC(C)C)C(=O)N[C@@H](CCCNC(=O)CNC(C)C)C(=O)N1CCC[C@H]1C(=O)N[C@H](C)C(N)=O | 1.38 nM | –
19 | CC(=O)N[C@H](Cc1ccc2ccccc2c1)C(=O)N[C@H](Cc1ccc(Cl)cc1)C(=O)N[C@H](Cc1cccnc1)C(=O)N[C@@H](CO)C(=O)N[C@@H](Cc1ccc(NC(=O)[C@@H]2CC(=O)NC(=O)N2)cc1)C(=O)N[C@H](Cc1ccc(NC(N)=O)cc1)C(=O)N[C@@H](CC(N)=O)C(=O)N[C@@H](CCCCNC(C)C)C(=O)N1CCC[C@H]1C(=O)N[C@H](C)C(N)=O | 9.18 nM | –
20 | CC(=O)N[C@H](Cc1ccc2ccccc2c1)C(=O)N[C@H](Cc1ccc(Cl)cc1)C(=O)N[C@H](Cc1cccnc1)C(=O)N[C@@H](CO)C(=O)N[C@@H](Cc1ccc(NC(=O)[C@@H]2CC(=O)NC(=O)N2)cc1)C(=O)N[C@H](Cc1ccc(NC(N)=O)cc1)C(=O)N[C@@H](Cc1ccc(O)cc1)C(=O)N[C@@H](CCCCNC(C)C)C(=O)N1CCC[C@H]1C(=O)N[C@H](C)C(N)=O | 2.85 nM | –
21 | CNC(=O)C[C@H](NC(=O)[C@@H](Cc1ccc(NC(N)=O)cc1)NC(=O)[C@H](Cc1ccc(NC(=O)[C@@H]2CC(=O)NC(=O)N2)cc1)NC(=O)[C@H](CO)NC(=O)[C@@H](Cc1cccnc1)NC(=O)[C@@H](Cc1ccc(Cl)cc1)NC(=O)[C@@H](Cc1ccc2ccccc2c1)NC(C)=O)C(=O)N[C@@H](CCCCNC(C)C)C(=O)N1CCC[C@H]1C(=O)N[C@H](C)C(N)=O | 25.8 nM | –
22 | CC(=O)N[C@H](Cc1ccc2ccccc2c1)C(=O)N[C@H](Cc1ccc(Cl)cc1)C(=O)N[C@@H](Cc1cccnc1)C(=O)N[C@@H](CO)C(=O)N[C@@H](Cc1ccc(NC(=O)[C@@H]2CC(=O)NC(=O)N2)cc1)C(=O)N[C@@H](Cc1ccc(NC(N)=O)cc1)C(=O)N[C@@H](CC(C)C)C(=O)N[C@@H](CCCNC(=O)[C@H]1CC(=O)NC(=O)N1)C(=O)N1CCC[C@H]1C(=O)N[C@H](C)C(N)=O | – | 1.77 nM
